PGE2 EP2 inh: EP2 receptor (human) inhibition; C6 glioma cells expressing human EP2, cAMP TR-FRET; cells stimulated with saturating PGE2; inhibition, % at 25 µM; P43116; actives 0.52% (n = 260,000);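 active = percent inhibition above 40 after rounding to a whole number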;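 note: rat C6 glioma host cells with rolipram phosphodiesterase inhibitor present; the protocol text gives 20 µM as final concentration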
FXIa inh: factor XIa (human) inhibition; purified FXIa, Boc-Glu-Ala-Arg-AMC fluorogenic substrate; inhibition, % at 5 µM; actives 0.14% (n = 220,000); AID 798;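 active = inhibition of at least 40%; inactive = inhibition below 40%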;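 note: fluorescence of freed AMC excited at 355 nm; 0% = enzyme without compound and 100% = no enzyme blank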
Target sequence (P03951 19-387 limits assumed): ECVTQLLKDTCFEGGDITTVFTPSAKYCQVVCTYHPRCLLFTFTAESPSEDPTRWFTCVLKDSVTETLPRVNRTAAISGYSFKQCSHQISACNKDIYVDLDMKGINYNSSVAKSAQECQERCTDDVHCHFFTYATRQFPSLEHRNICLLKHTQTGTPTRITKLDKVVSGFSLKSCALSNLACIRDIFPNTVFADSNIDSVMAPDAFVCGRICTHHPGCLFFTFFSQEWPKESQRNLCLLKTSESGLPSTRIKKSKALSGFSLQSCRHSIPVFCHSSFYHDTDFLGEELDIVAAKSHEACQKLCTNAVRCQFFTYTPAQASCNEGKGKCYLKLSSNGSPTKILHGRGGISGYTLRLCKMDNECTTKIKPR
Target sequence (P03951 388-625 limits assumed): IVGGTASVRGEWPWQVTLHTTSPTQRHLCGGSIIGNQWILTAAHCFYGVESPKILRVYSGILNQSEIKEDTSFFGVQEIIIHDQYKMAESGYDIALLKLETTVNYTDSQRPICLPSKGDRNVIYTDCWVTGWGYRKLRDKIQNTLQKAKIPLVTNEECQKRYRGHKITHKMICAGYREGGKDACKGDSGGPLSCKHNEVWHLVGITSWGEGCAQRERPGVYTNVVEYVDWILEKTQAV
FXIIa inh 1536: inhibitors of human coagulation factor XIIa. actives 0.3% (n = 220,000). P00748. inhibition, % at 5 µM. purified FXIIa, Boc-QGR-AMC fluorogenic substrate, 2 h; in the data active = inhibition above about 40%;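 note: 0% = enzyme with no compound and 100% = blank without enzyme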
hK5 inh: blocks human kallikrein 5 protease activity. actives 0.59% (n = 210,000). AID 873. inhibition, % at 5 µM. recombinant hK5, fluorogenic AMC substrate cleavage. Q9Y337;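 active = inhibition of 40% or more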;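 note: 0% = enzyme controls without compound and 100% = no-enzyme blanks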
EP2 modulator: EP2 receptor (human) modulation; actives 0.83% (n = 260,000); induction, % at 25 µM; AID 940; P43116; EP2-expressing cells, cAMP HTRF FRET, PGE2 co-stimulation;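 active = compounds whose cAMP rise, as percent of the full-agonist control response, exceeds 60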;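 note: rat C6 glioma line stably carrying human EP2 under a CMV promoter; the protocol text gives 20 µM as final concentration; 100% = response of wells given 1 µM PGE2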
thrombin 1536: inhibitors of human thrombin. P00734. alpha-thrombin, Boc-VPR-AMC fluorogenic substrate cleavage. inhibition, % at 5 µM. actives 0.26% (n = 220,000). AID 1046;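 active = inhibition at or above 40%; inactive = inhibition below 40%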;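 note: 0% = enzyme with no compound and 100% = wells without enzyme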
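Material: human alpha-thrombin enzyme / Medium: pH 7.5 Tris (50 mM) with NaCl 150 mM, Tween 20 0.05% / Compound: single-point dosing at 5 µM, 0.2% DMSO / Incubation: enzyme reaction carried out at room temperature / Detection: AMC fluorescence, 355/460 nm / Read-out basis: percent inhibition scaled between no-compound controls and no-enzyme blanks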
Numbers without * were called inactive; · = no result shown; ! = a repeat was not active. Compounds with a hit are over-represented: about 2.1% of the library has one in this group of screens.

SMILES	PGE2 EP2 inh	FXIa inh	FXIIa inh 1536	hK5 inh	EP2 modulator	thrombin 1536
Cc1ccc2[nH]c(=O)c(CN(Cc3ccccc3Cl)Cc3nnnn3C3CCCC3)cc2c1	5	·	·	·	74*	·
CC1=CC(C)(C)n2c(O)c(N=N)c3c(C)ccc1c32	11	3	11	4	82*	1
CC1CCCN(CC(O)c2ccc3c(c2)CCCN3C(=O)C(C)C)C1 (stereo unspecified)	10	·	·	·	-24	·
CC(C)(C)c1nc2c(o1)OC(N)=C(C#N)C2c1ccc(Cl)cc1Cl (stereo unspecified)	20	·	·	·	-88	·
O=C(/C=C/c1ccco1)Nc1ccccc1N1CCCCC1	4	1	7	4	62*	3
COc1ccc(CC2CCOC2=O)cc1 (stereo unspecified)	13	2	7	-17	-5	-5
COC(=O)c1ccc(Cl)c(NC(=O)CSc2ncn[nH]2)c1	4	-10	-6	-23	-1	-10
CC(C)NC[C@H](O)c1ccc(O)c(O)c1	11	·	·	·	76*!	·
Cc1ccsc1C(=O)NNC(=O)C1CCCCC1C(=O)O (stereo unspecified)	5	-5	1	-6	17	-6
CC(C)(C)C(=O)Nc1ccc(C(=O)N/N=C/c2ccccc2OC(=O)c2ccc(Cl)cc2)cc1	7	12	19	-11	-21	-1
COc1cccc(CNc2nc3ccc(C)cc3n3cnnc23)c1	6	3	11	5	-5	0
CCNC(=O)c1c(NC(=O)c2cccs2)sc2c1CCCC2	7	·	·	·	0	·
Cn1cc(C(=O)c2ccc(Cl)cc2Cl)cc1C(=O)N/N=C(\N)COc1ccc(F)cc1	17	-1	9	-111	-3	76*
CCOc1ccccc1NC(=O)CSc1nc(Cc2ccccc2)nc2ccccc12	10	·	·	·	79*	·
C/C(N[O-])=C(\C)[N+]([O-])=[Co].CC(=N\[O-])/C(C)=N/[O-].O[C@@H]1[CH-]CCCC1.c1ccncc1	43*	·	·	·	-1	·
Cc1nc(-c2ccccn2)sc1C(=O)Nc1ccc(Cl)c(Cl)c1	52*	3	13	-10	-31	-4
CC(C)c1ccc(/C=N/NC(=O)CN(c2cccc(Cl)c2Cl)S(C)(=O)=O)cc1	12	-9	2	13	-5	-1
COC(=O)NC1CSCC1OC(=O)CCN1C(=O)c2ccccc2C1=O (stereo unspecified)	9	1	11	-4	-6	2
O=C1CSC2(CCN(CCCN3c4ccccc4Sc4ccc(Cl)cc43)CC2)N1	34	·	·	·	30	·
CCOC(=O)c1ccc(C[N+](C)(CC)CC)o1	10	·	·	·	-17	·
CCc1ccccc1NC1=NCC(=O)N1Cc1ccc(OC)cc1	15	-2	5	-8	41	2
CCOC(=O)c1ccc(NC(=O)c2c(O)c3ccccc3[nH]c2=O)cc1	16	·	·	·	-50	·
Cc1occc(=O)c1OC(=O)Nc1ccc(Cl)c(Cl)c1	6	39	5	47*	-16	27
Cn1ccc(C(=O)O)n1	7	·	·	·	-1	·
CCCSc1cc(N2CCCC2)nc(-c2ccccc2)n1	1	4	19	-3	49	-5
SMILES	PGE2 EP2 inh	FXIa inh	FXIIa inh 1536	hK5 inh	EP2 modulator	thrombin 1536
O=C1C2[C@@H](c3ccccc3)N[C@@H](c3ccccc3)C1[C@@H](c1ccccc1)N[C@H]2c1ccccc1	47*	·	·	·	-9	·
COc1cccc(C(=O)N2CCSC2=S)c1	2	15	9	48*	33	6
Cc1sc(NC(=O)c2ccc(F)cc2)c(CN2CCCCCC2)c1C	9	-6	5	-12	59	2
Cc1cc(C)c2nc(SCC(=O)Nc3nc(C)c(C)s3)cc(C)c2c1	19	·	·	·	61*	·
O=C1c2cccc3cccc(c23)C(=O)N1/N=C/c1ccc(O)cc1O	12	1	8	2	8	4
Cc1ccsc1CNC(=O)c1c(-c2ccccc2)noc1C	11	-17	1	42*	17	-8
C=CCN(CC=C)Cc1c(O)ccc2c1oc(=O)c1ccccc12	41*	·	·	·	·	·
CCCCCCCCn1cnc2c(N)c(C)c(C)cc21	3	5	17	8	62*	0
CCc1ccc2c(c1)N(C[C@H](C)CN(C)C)c1ccccc1S2	44*	·	·	·	-13	·
Cc1cccc(Nc2nc(N)c([N+](=O)[O-])c(N3CCC(C)CC3)n2)c1	18	8	13	-10	48	4
CCOC(=O)Cc1csc(NC(=O)c2sc3nc4cc(C)ccc4cc3c2N)n1	13	10	11	-5	-37	0
Cc1cc(C)c(C#N)c(SCc2ccc([N+](=O)[O-])cc2)n1	7	10	41*	23	46	10
N/C(=N\c1nc2ccccc2o1)NC(=O)c1ccccc1NC(=O)c1ccccc1	30	2	7	31	-14	52*
O=S1(=O)c2ccccc2N=NN1Cc1ccc(Cl)cc1	43*	5	16	7	-23	5
COc1ccc(N(C(=O)c2ccco2)S(=O)(=O)c2ccccc2)cc1	5	10	16	-4	28	58*
Cc1n[nH]c(=S)c2nn(-c3ccccc3)c(C)c12	·	-3	13	-16	43	0
CCN1CCN(c2cc(C(C)(C)C)nc3c(-c4ccccc4)c(C)nn23)CC1	6	0	2	47*	13	13
Cc1cc(N2CCN(C(=O)c3cc(=O)c4cc(C)c(C)cc4o3)CC2)nc(C)n1	6	·	·	·	-26	·
O=C(NC1CCCC1)C(c1ccccn1)N(C(=O)c1csnn1)C1CCCCC1 (stereo unspecified)	15	21	28	-5	-6	-1
CCc1ccc2[nH]c(=O)c(CN(Cc3cccs3)C(c3nnnn3C3CCCC3)C(C)C)cc2c1 (stereo unspecified)	10	·	·	·	63*	·
O=C(CSC1CCCCC1)Nc1nccs1	·	18	27	54*	-22	104*
O=S1(=O)CCN(c2ccccc2CC(c2c[nH]c3ccccc23)c2c[nH]c3ccccc23)CC1	52*	·	·	·	7	·
O[C@@H](c1cc([C@@]23C[C@H]4CC[C@@H]2C[C@H](C4)C3)nc2c(Cl)cc(Cl)cc12)[C@@H]1CCCCN1	77*	·	·	·	19	·
CC(C)[C@@H](Cn1nc(C2CC2)ccc1=O)NC(=O)C1CC1	·	·	·	·	-32	·
CC1(C)CC(Nc2ccc(Nc3ccccc3)cc2)CC(C)(C)N1	60*!	-5	2	0	-57	-5
